Screening data: PubChem BioAssay, Johns Hopkins Ion Channel Center
Most compounds without a hit are left out; they make up all but 2.3% or so of the library.
TRPC6 inh = mouse TRPC6 channel inhibitors, primary screen, cell-based, HEK293, membrane potential dye; ACh-evoked depolarization; hits give low values; B-score at 10 µM; 310,000 compounds, 1.1% hits; AID 2553, 2010;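 active means B-score under library mean minus 3 SD, initial fluorescence not abnormally high, positive integrated signal ratio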;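 further: B-score derived from integrated fluorescence ratio over the kinetic read; more negative B-score means stronger inhibition of depolarization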
TRPC4 potent = positive allosteric modulators of TRPC4, primary screen, cell-based, mouse TRPC4beta, HEK293 mu-opioid, Fluo-4 calcium; DAMGO EC20, Fluo-4 Ca2+ flux; hits give high values; Short transient receptor potential channel 4 (Mus musculus), Q9QUQ5; B-score at 10 µM; 310,000 compounds, 0.42% hits;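 active means B-score of calcium response area above 5 SD of library B-scores, with initial fluorescence ratio within 5 SD of library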;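 further: B-score of integrated fluorescence ratio over time as area under calcium response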
Target sequence (Q9QUQ5 whole entry, looked up): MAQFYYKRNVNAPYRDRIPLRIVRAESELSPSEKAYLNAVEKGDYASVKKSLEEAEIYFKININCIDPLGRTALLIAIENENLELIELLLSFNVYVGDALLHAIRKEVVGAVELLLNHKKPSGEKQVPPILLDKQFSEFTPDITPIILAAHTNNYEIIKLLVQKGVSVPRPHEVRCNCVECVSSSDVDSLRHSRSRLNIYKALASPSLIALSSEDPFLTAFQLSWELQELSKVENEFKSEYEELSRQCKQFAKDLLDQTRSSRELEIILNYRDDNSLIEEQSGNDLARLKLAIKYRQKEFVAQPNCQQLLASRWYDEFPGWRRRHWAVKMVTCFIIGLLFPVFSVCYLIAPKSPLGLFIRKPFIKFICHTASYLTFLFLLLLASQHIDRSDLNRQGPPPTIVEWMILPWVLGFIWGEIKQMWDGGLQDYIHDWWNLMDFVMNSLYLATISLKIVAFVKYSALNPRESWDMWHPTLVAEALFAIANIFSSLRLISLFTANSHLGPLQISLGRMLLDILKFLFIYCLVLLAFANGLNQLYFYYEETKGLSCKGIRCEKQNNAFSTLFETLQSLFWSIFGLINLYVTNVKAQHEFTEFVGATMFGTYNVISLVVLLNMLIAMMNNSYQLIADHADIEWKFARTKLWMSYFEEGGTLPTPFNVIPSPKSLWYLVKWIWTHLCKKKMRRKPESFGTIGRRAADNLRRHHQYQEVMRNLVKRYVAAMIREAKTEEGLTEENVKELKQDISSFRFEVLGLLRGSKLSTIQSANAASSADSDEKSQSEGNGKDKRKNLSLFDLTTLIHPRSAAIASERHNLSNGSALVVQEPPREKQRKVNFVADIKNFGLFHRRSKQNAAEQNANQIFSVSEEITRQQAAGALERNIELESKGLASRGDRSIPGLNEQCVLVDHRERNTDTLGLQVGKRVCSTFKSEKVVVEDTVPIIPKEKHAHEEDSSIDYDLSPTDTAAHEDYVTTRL
TRPC6 act = mouse TRPC6 channel activators, primary screen, cell-based, HEK293, membrane potential dye | Short transient receptor potential channel 6 (Mus musculus), Q61143 | HEK293-TRPC6 membrane potential dye fluorescence; hits give high values | B-score at 10 µM | 310,000 compounds, 0.13% hits;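 active means B-score of the integrated fluorescence ratio above library mean plus 3 SD, and starting fluorescence ratio within library mean plus 5 SD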;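 further: higher score means more depolarization so channel activation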
TRPC4 act = activators of mouse TRPC4 channel, primary screen, Fluo4 calcium, HEK293 TRPC4beta/mu-opioid cells; B-score at 10 µM; Fluo4 calcium fluorescence; hits give high values; 310,000 compounds, 0.49% hits; Short transient receptor potential channel 4 (Mus musculus), Q9QUQ5;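 active means B-score above 5 SD of library B-scores, and initial fluorescence ratio not above library mean plus 5 SD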;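 further: positive B-score marks a calcium rise read as TRPC4 activation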
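system = HEK293 cells stably co-expressing mouse TRPC4beta and mu-opioid receptor | schedule = Fluo4 dye loading 45 min at room temperature, 110 s recording | measure = B-scored integrated calcium fluorescence ratio | signal = Fluo4 calcium-sensitive dye fluorescence, kinetic, 1 Hz baseline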
TRPC4 block = inhibitors of mouse TRPC4 channel, primary screen, Fluo4 calcium, HEK293 TRPC4beta/mu-opioid cells | Short transient receptor potential channel 4 (Mus musculus), Q9QUQ5 | DAMGO-evoked Fluo4 calcium flux; hits give low values | B-score at 10 µM | 300,000 compounds, 0.39% hits;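 active means B-score over 3 SD under the library average, no early fluorescence shift, positive overall ratio signal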
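Assay system: Stable TRPC4beta/mu-opioid receptor HEK293 cells | Reagent: DAMGO in two steps, submaximal then maximal | Compound dosing: Single concentration per test compound | Signal: Fluo4 Ca2+ flux fluorescence | Evaluation: Per-well B score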
Active calls of the source: *.

How did COC(=O)C1=NN(C(=O)c2ccccc2)C(O)(c2ccc([N+](=O)[O-])cc2)C1 (stereo not given) do in these assays?
TRPC6 inh: inactive; TRPC4 potent: inactive; TRPC6 act: inactive; TRPC4 act: inactive; TRPC4 block: inactive

Results for COc1cc2cccc(OC)c(=O)c2c(O)c1OC ?
TRPC6 inh: inactive; TRPC4 potent: inactive; TRPC6 act: inactive; TRPC4 act: inactive; TRPC4 block: inactive

How did Cc1cc(OCC(=O)NC2CCCCC2)ccc1Cl do in these assays?
TRPC6 inh: inactive; TRPC4 potent: 27*; TRPC6 act: inactive; TRPC4 act: inactive; TRPC4 block: inactive

Results for CN(C)S(=O)(=O)c1ccc(Cl)c(C(=O)NC2CCN(Cc3ccccc3)C2)c1 (stereo not given) ?
TRPC6 inh: inactive; TRPC4 potent: 19*; TRPC6 act: inactive; TRPC4 act: inactive; TRPC4 block: inactive

What do the screens show for `Cc1ccccc1OCC(=O)N/N=C1\SCC(=O)N1Cc1ccccc1`?
TRPC6 inh: inactive; TRPC4 potent: inactive; TRPC6 act: inactive; TRPC4 act: inactive; TRPC4 block: inactive

What do the screens show for `CCN1CCN(CCCNC(=O)C2CCN(c3nnc(-n4c(C)ccc4C)s3)CC2)CC1`?
TRPC6 inh: inactive; TRPC4 potent: inactive; TRPC6 act: inactive; TRPC4 act: inactive; TRPC4 block: inactive

How did O=C(CN1CCCCC1)N1c2ccccc2Oc2ccccc21 do in these assays?
TRPC6 inh: inactive; TRPC4 potent: inactive; TRPC6 act: inactive; TRPC4 act: inactive; TRPC4 block: -5*

Results for CCC(=O)N1CCN(CCN=CC2=C(O)CC(C)(C)CC2=O)CC1 ?
TRPC6 inh: inactive; TRPC4 potent: inactive; TRPC6 act: inactive; TRPC4 act: inactive; TRPC4 block: inactive

How did O=c1c2cc(Cl)ccc2nc(-c2ccc([N+](=O)[O-])cc2)n1O do in these assays?
TRPC6 inh: inactive; TRPC4 potent: inactive; TRPC6 act: inactive; TRPC4 act: 45*; TRPC4 block: inactive

Results for Cc1cc(C(=O)Nc2ncn(Cc3ccc(F)cc3)n2)ccc1[N+](=O)[O-] ?
TRPC6 inh: inactive; TRPC4 potent: inactive; TRPC6 act: inactive; TRPC4 act: inactive; TRPC4 block: inactive

How did CCCOc1ccccc1NS(=O)(=O)c1ccc2[nH]c(=O)[nH]c2c1 do in these assays?
TRPC6 inh: inactive; TRPC4 potent: inactive; TRPC6 act: inactive; TRPC4 act: inactive; TRPC4 block: inactive

How did O=C(Nc1ccc(Nc2ccccc2)cc1)c1ccc(Br)o1 do in these assays?
TRPC6 inh: inactive; TRPC4 potent: 13*; TRPC6 act: inactive; TRPC4 act: inactive; TRPC4 block: inactive

What do the screens show for `Cc1cc(C(=O)NC2CCCN(Cc3ccc(Cl)cc3)C2)c(C)o1` (stereo not given)?
TRPC6 inh: inactive; TRPC4 potent: inactive; TRPC6 act: inactive; TRPC4 act: inactive; TRPC4 block: inactive

What do the screens show for `CCCN(CCC)CCCNC(=O)c1cc2c(-c3ccc(OC)c(OC)c3)nn(C)c2s1`?
TRPC6 inh: inactive; TRPC4 potent: inactive; TRPC6 act: inactive; TRPC4 act: 114*; TRPC4 block: inactive

How did O=C(NCCN1CCOCC1)c1sc2ccccc2c1Cl do in these assays?
TRPC6 inh: inactive; TRPC4 potent: inactive; TRPC6 act: inactive; TRPC4 act: inactive; TRPC4 block: inactive

What do the screens show for `COc1ccc(CN2CCCC2C(=O)Nc2ccc(OC)c(OC)c2)cc1OC` (stereo not given)?
TRPC6 inh: -5.7*; TRPC4 potent: inactive; TRPC6 act: inactive; TRPC4 act: inactive; TRPC4 block: inactive

Results for Cc1c(Cl)cccc1NC(=S)NC(=O)c1cncc(Br)c1 ?
TRPC6 inh: inactive; TRPC4 potent: inactive; TRPC6 act: inactive; TRPC4 act: inactive; TRPC4 block: inactive

Results for NC(CCCCc1ccccc1)c1cccc2ccccc12 (stereo not given) ?
TRPC6 inh: -7.9*; TRPC4 potent: inactive; TRPC6 act: inactive; TRPC4 act: inactive; TRPC4 block: inactive

What do the screens show for `CCCc1ccc(/C=C2\C(=O)c3ccccc3C(O)=C2C(=O)OCC)cc1`?
TRPC6 inh: inactive; TRPC4 potent: inactive; TRPC6 act: inactive; TRPC4 act: inactive; TRPC4 block: inactive

Results for Cc1c(C(N)=O)c(-c2ccccc2)nn1-c1ccccc1 ?
TRPC6 inh: inactive; TRPC4 potent: inactive; TRPC6 act: inactive; TRPC4 act: inactive; TRPC4 block: inactive

Results for CCn1c(N)[n+](CC(=O)Nc2ccc(SC(F)F)cc2)c2ccccc21 ?
TRPC6 inh: inactive; TRPC4 potent: inactive; TRPC6 act: inactive; TRPC4 act: 156*; TRPC4 block: inactive

How did Cc1ccc(C(=O)NCC(=O)OCCCOC(=O)CNC(=O)c2ccc(C)cc2)cc1 do in these assays?
TRPC6 inh: inactive; TRPC4 potent: inactive; TRPC6 act: inactive; TRPC4 act: inactive; TRPC4 block: inactive

What do the screens show for `CCC(Cc1ccccc1)NC(=O)c1cc(S(=O)(=O)N2CCCCC2)c[nH]1` (stereo not given)?
TRPC6 inh: inactive; TRPC4 potent: inactive; TRPC6 act: inactive; TRPC4 act: inactive; TRPC4 block: inactive

How did CC(C)Oc1ccc(/C(O)=C2/C(=O)C(=O)N(CCN3CCNCC3)C2c2ccc(C(C)C)cc2)cc1 (stereo not given) do in these assays?
TRPC6 inh: inactive; TRPC4 potent: inactive; TRPC6 act: inactive; TRPC4 act: inactive; TRPC4 block: inactive

What do the screens show for `CN(C)CCCN(C(=O)c1ccc(S(=O)(=O)N2CCCCCC2)cc1)c1nc2ccc(F)cc2s1`?
TRPC6 inh: inactive; TRPC4 potent: inactive; TRPC6 act: inactive; TRPC4 act: 336*; TRPC4 block: inactive

How did Cc1sc2nc(CSc3ccccc3)nc(NCCN(C)C)c2c1C do in these assays?
TRPC6 inh: inactive; TRPC4 potent: inactive; TRPC6 act: inactive; TRPC4 act: 176*; TRPC4 block: inactive

How did COc1cc(OC)c(NC(=S)NCc2ccc(F)cc2)cc1Cl do in these assays?
TRPC6 inh: inactive; TRPC4 potent: inactive; TRPC6 act: inactive; TRPC4 act: inactive; TRPC4 block: inactive

Results for CCC(=O)c1ccc(N2CCN(C(=O)c3ccccc3Br)CC2)c(F)c1 ?
TRPC6 inh: inactive; TRPC4 potent: 28*; TRPC6 act: inactive; TRPC4 act: inactive; TRPC4 block: inactive

What do the screens show for `Cc1cc2oc(=O)cc(CN3CCN(Cc4ccccc4)CC3)c2cc1O`?
TRPC6 inh: inactive; TRPC4 potent: inactive; TRPC6 act: inactive; TRPC4 act: 79*; TRPC4 block: inactive
